# Laboratory results published in ChEMBL document CHEMBL1154352, “Toll-like receptor 7 selective synthetic oligoribonucleotide agonists: synthesis and structure-activity relationship studies” (J Med Chem, 2009).
# Active and inactive are the calls of the source. No cut-off for these calls is given here.
# Experiments:
# [1] = biological target: Toll-like receptor 3 (Homo sapiens) (UniProt O15455); assay: Activation of human TLR3 expressed in HEK293 assessed as induction of NF-kappaB activity reporter gene assay; type: cell-based
# Sequence of Toll-like receptor 3 (Homo sapiens) (O15455 whole entry): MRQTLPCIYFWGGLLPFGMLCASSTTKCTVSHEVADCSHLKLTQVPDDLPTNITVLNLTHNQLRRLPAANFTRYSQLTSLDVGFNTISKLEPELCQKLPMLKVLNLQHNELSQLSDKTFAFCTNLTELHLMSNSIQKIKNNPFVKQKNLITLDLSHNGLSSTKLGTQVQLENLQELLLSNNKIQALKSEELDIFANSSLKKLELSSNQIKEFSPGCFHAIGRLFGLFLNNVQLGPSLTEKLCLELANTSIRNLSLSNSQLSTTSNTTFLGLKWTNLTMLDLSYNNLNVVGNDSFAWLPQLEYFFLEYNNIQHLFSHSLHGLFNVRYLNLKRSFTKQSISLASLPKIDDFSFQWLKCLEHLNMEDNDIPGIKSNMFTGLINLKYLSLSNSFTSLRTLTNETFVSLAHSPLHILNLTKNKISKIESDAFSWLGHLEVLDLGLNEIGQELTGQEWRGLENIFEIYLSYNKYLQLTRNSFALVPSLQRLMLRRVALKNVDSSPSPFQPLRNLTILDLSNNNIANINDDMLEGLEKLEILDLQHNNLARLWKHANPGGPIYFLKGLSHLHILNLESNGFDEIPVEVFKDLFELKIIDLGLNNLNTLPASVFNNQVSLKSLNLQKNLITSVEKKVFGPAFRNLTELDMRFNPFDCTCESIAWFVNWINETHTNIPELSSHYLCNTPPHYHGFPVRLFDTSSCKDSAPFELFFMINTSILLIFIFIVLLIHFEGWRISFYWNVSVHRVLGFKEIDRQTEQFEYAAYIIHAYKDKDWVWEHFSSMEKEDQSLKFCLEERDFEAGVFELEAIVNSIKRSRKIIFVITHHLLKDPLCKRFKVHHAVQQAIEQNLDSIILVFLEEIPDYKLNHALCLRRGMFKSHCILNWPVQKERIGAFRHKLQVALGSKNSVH
# [2] = biological target: T1, Toll-like receptor 8 (Homo sapiens) (UniProt Q9NR97); assay: Activation of human TLR8 expressed in HEK293XL assessed as fold induction of NF-kappaB activity at 50 ug/ml after 18 hrs by reporter gene assay relative to control
# T1 sequence (whole entry): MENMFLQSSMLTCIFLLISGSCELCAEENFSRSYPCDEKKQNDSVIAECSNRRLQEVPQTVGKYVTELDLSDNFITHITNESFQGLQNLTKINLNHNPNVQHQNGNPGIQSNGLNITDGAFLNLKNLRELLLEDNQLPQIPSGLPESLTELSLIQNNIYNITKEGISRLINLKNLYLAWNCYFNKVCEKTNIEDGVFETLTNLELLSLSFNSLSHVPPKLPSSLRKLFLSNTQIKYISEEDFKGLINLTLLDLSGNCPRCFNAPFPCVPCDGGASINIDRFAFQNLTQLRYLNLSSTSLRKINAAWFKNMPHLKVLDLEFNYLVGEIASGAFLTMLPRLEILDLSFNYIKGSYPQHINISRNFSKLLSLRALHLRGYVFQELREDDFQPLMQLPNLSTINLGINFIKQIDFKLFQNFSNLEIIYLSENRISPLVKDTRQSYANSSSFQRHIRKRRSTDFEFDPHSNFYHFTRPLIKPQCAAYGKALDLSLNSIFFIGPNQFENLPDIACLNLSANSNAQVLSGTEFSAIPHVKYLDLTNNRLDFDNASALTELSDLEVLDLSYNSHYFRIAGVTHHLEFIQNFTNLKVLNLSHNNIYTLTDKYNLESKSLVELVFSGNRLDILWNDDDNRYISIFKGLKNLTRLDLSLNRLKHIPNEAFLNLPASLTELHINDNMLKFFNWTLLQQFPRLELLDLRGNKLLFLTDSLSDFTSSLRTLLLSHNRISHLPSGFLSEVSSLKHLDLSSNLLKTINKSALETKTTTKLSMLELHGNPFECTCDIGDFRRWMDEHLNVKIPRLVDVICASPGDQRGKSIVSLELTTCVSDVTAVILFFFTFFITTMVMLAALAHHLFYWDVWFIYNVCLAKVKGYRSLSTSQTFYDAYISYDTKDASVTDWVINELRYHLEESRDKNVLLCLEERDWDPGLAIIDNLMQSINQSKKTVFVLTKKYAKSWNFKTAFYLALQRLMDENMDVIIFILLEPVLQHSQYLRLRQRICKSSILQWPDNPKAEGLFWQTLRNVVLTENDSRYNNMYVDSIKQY
# Method in brief: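 HEK293 cells stably expressing human TLR7 or TLR8, transiently transfected with SEAP reporter plasmid; medium replaced, SIMRA compounds added, 18 h incubation. Supernatant SEAP measured by QuantiBlue; expressed as fold increase in NF-κB activity over PBS control. Tabulated data at 50 μg/mL, representative of three independent experiments.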
# Splenocyte [3] = assay: Immunomodulatory activity in C57BL/6 mouse splenocytes bearing TLR7 receptor assessed as IL6 release at 100 ug/ml after 24 hrs by ELISA; type: functional, cell-based
# Method in brief: (§1)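 C57BL/6 splenocytes in RPMI 1640 with 10% FBS, penicillin/streptomycin, 2 mM L-glutamine, plated at 5 × 10^6 cells/mL; compounds in PBS added, 37 °C for 24 h. Supernatant IL-12 and IL-6 by ELISA; representative of three independent experiments.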
# [4] = biological target: T2, Toll-like receptor 9 (Mus musculus) (UniProt Q9EQU3); assay: Activation of mouse TLR9 expressed in HEK293 assessed as induction of NF-kappaB activity reporter gene assay; type: cell-based
# T2 sequence (whole entry): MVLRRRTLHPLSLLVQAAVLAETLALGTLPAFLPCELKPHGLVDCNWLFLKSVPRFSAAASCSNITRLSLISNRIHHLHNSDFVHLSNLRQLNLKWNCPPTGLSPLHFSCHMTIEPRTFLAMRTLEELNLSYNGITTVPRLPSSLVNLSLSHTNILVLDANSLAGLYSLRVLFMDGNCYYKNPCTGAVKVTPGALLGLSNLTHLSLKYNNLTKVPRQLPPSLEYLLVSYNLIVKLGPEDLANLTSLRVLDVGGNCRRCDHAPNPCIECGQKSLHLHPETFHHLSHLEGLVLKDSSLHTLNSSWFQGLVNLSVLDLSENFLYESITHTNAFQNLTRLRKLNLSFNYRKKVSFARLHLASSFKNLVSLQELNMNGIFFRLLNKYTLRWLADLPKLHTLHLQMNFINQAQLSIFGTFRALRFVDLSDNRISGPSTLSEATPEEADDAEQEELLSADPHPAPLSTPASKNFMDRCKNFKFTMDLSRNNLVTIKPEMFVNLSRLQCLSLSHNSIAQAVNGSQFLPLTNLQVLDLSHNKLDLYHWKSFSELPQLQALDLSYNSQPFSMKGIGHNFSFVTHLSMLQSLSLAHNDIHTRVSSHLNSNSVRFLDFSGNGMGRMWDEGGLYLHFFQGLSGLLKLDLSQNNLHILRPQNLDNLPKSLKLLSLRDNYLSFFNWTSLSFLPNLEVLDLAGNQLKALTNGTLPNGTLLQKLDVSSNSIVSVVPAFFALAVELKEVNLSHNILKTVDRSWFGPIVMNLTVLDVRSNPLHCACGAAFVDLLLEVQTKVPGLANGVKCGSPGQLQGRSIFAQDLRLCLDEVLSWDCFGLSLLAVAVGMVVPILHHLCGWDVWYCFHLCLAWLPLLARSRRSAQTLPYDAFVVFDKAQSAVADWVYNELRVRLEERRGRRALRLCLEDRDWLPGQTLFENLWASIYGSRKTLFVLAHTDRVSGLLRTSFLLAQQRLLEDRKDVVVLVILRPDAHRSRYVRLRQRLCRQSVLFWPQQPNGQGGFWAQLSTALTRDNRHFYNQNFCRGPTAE
# [5] = Metabolic stability in human serum assessed as full length product remaining after 10 mins by HPLC; type: ADME, cell-free; settings: read-out: Stability
# Method in brief: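 About 0.5 A260 units compound in 1% human serum in PBS, 37 °C; aliquot taken at 10 min, analysed by anion-exchange HPLC for percent intact full-length product.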
# Splenocyte [6] = assay: Immunomodulatory activity in C57BL/6 mouse splenocytes bearing TLR7 receptor assessed as IL12 release at 100 ug/ml after 24 hrs by ELISA; type: functional, cell-based; method in brief: as §1
Activity [1],fold change (FC) [2],Activity (Splenocyte [3]),Activity [4],remaining at 10 min [5] [%],Activity (Splenocyte [6]),Structure (SMILES)
inactive,0.7,Active,inactive,76,Active,Nc1ccn([C@@H]2O[C@H](COP(=O)(S)O[C@H]3[C@@H](O)[C@H](n4ccc5c(=O)[nH]c(N)nc54)O[C@@H]3COP(=O)(S)O[C@H]3[C@@H](O)[C@H](n4cnc5c(N)ncnc54)O[C@@H]3COP(=O)(S)O[C@H]3[C@@H](O)[C@H](n4cnc5c(N)ncnc54)O[C@@H]3COP(=O)(S)O[C@H]3[C@@H](O)[C@H](n4ccc5c(=O)[nH]c(N)nc54)O[C@@H]3COP(=O)(S)O[C@H]3[C@@H](O)[C@H](n4ccc(=O)[nH]c4=O)O[C@@H]3COP(=O)(S)O[C@H]3[C@@H](O)[C@H](n4ccc(=O)[nH]c4=O)O[C@@H]3COP(=O)(S)O[C@H]3[C@@H](O)[C@H](n4cnc5c(N)ncnc54)O[C@@H]3COP(=O)(S)O[C@H]3[C@@H](O)[C@H](n4cnc5c(N)ncnc54)O[C@@H]3CO)[C@@H](OP(=O)(S)OC[C@H]3O[C@@H](n4ccc(=O)[nH]c4=O)[C@H](O)[C@@H]3OP(=O)(S)OC[C@H]3O[C@@H](n4ccc5c(=O)[nH]c(N)nc54)[C@H](O)[C@@H]3OP(=O)(S)OCC(O)COP(=O)(S)O[C@H]3[C@@H](O)[C@H](n4ccc5c(=O)[nH]c(N)nc54)O[C@@H]3COP(=O)(S)O[C@H]3[C@@H](O)[C@H](n4ccc(=O)[nH]c4=O)O[C@@H]3COP(=O)(S)O[C@H]3[C@@H](O)[C@H](n4ccc(N)nc4=O)O[C@@H]3COP(=O)(S)O[C@H]3[C@@H](O)[C@H](n4ccc5c(=O)[nH]c(N)nc54)O[C@@H]3COP(=O)(S)O[C@H]3[C@@H](O)[C@H](n4cnc5c(N)ncnc54)O[C@@H]3COP(=O)(S)O[C@H]3[C@@H](O)[C@H](n4cnc5c(N)ncnc54)O[C@@H]3COP(=O)(S)O[C@H]3[C@@H](O)[C@H](n4ccc5c(=O)[nH]c(N)nc54)O[C@@H]3COP(=O)(S)O[C@H]3[C@@H](O)[C@H](n4ccc(=O)[nH]c4=O)O[C@@H]3COP(=O)(S)O[C@H]3[C@@H](O)[C@H](n4ccc(=O)[nH]c4=O)O[C@@H]3COP(=O)(S)O[C@H]3[C@@H](O)[C@H](n4cnc5c(N)ncnc54)O[C@@H]3COP(=O)(S)O[C@H]3[C@@H](O)[C@H](n4cnc5c(N)ncnc54)O[C@@H]3CO)[C@H]2O)c(=O)n1 (some centres not stated)
inactive,0.3,Active,inactive,83,Active,Nc1ccn([C@@H]2O[C@H](COP(=O)(S)O[C@H]3[C@@H](O)[C@H](n4cnc5c(N)ncnc54)O[C@@H]3COP(=O)(S)O[C@H]3[C@@H](O)[C@H](n4cnc5c(N)ncnc54)O[C@@H]3CO)[C@@H](OP(=O)(S)OC[C@H]3O[C@@H](n4ccc(=O)[nH]c4=O)[C@H](O)[C@@H]3OP(=O)(S)OC[C@H]3O[C@@H](n4ccc5c(=O)[nH]c(N)nc54)[C@H](O)[C@@H]3OP(=O)(S)OC[C@H]3O[C@@H](n4ccc(N)nc4=O)[C@H](O)[C@@H]3OP(=O)(S)OC[C@H]3O[C@@H](n4ccc5c(=O)[nH]c(N)nc54)[C@H](O)[C@@H]3OP(=O)(S)OC[C@H]3O[C@@H](n4cnc5c(N)ncnc54)[C@H](O)[C@@H]3OP(=O)(S)OC[C@H]3O[C@@H](n4ccc(N)nc4=O)[C@H](O)[C@@H]3OP(=O)(S)OC[C@H]3O[C@@H](n4ccc(=O)[nH]c4=O)[C@H](O)[C@@H]3OP(=O)(S)OC[C@H]3O[C@@H](n4ccc(=O)[nH]c4=O)[C@H](O)[C@@H]3OP(=O)(S)OCC(O)COP(=O)(S)O[C@H]3[C@@H](O)[C@H](n4ccc(=O)[nH]c4=O)O[C@@H]3COP(=O)(S)O[C@H]3[C@@H](O)[C@H](n4ccc(=O)[nH]c4=O)O[C@@H]3COP(=O)(S)O[C@H]3[C@@H](O)[C@H](n4ccc(N)nc4=O)O[C@@H]3COP(=O)(S)O[C@H]3[C@@H](O)[C@H](n4cnc5c(N)ncnc54)O[C@@H]3COP(=O)(S)O[C@H]3[C@@H](O)[C@H](n4ccc5c(=O)[nH]c(N)nc54)O[C@@H]3COP(=O)(S)O[C@H]3[C@@H](O)[C@H](n4ccc(N)nc4=O)O[C@@H]3COP(=O)(S)O[C@H]3[C@@H](O)[C@H](n4ccc5c(=O)[nH]c(N)nc54)O[C@@H]3COP(=O)(S)O[C@H]3[C@@H](O)[C@H](n4ccc(=O)[nH]c4=O)O[C@@H]3COP(=O)(S)O[C@H]3[C@@H](O)[C@H](n4ccc(N)nc4=O)O[C@@H]3COP(=O)(S)O[C@H]3[C@@H](O)[C@H](n4cnc5c(N)ncnc54)O[C@@H]3COP(=O)(S)O[C@H]3[C@@H](O)[C@H](n4cnc5c(N)ncnc54)O[C@@H]3CO)[C@H]2O)c(=O)n1 (some centres not stated)
